Activity calls are given as the source filed them. The calls are words filed in the database; no cut-off is given here.
How the values were obtained:
[1] = Protein binding in plasma (unknown origin)
[2] = Drug absorption in human intestine
[3] = Apparent permeability in MDCK cells; settings: dog
[4] = Permeability in human Caco2 cells; settings: Caco-2
[5] = Effective permeability across human intestinal membrane by Ussing chamber technique
[6] = Hepatotoxicity in human HepG2 cells assessed as cell viability at 1000 uM by MTT assay relative to control; assay type: toxicity, cell-based; settings: read-out: Activity
[7] = Hepatotoxicity in human HepG2 cells assessed as cell viability at 30 uM by MTT assay relative to control; assay type: toxicity, cell-based; settings: read-out: Activity
[8] = tested on: Mus musculus; assay: Cognitive enhancing effect in C57BL/6J mouse assessed as reversal of scopolamine-induced long-term memory deficit by measuring increase in latency time during probe session at 1 mg/kg, iv administered 90 mins prior to scopolamine-challenge measured after 24 hrs by passive avoidance test; assay type: functional, organism-based; set-up: dose 1 mg/kg
[9] = Hepatotoxicity in human HepG2 cells assessed as cell viability at 1 uM by MTT assay relative to control; assay type: toxicity, cell-based; settings: read-out: Activity
[10] = Hepatotoxicity in human HepG2 cells assessed as cell viability at 300 uM by MTT assay relative to control; assay type: toxicity, cell-based; settings: read-out: Activity
[11] = Hepatotoxicity in human HepG2 cells assessed as cell viability at 10 uM by MTT assay relative to control; assay type: toxicity, cell-based; settings: read-out: Activity
[12] = Hepatotoxicity in human HepG2 cells assessed as cell viability at 3 uM by MTT assay relative to control; assay type: toxicity, cell-based; settings: read-out: Activity
[13] = Hepatotoxicity in human HepG2 cells assessed as cell viability at 100 uM by MTT assay relative to control; assay type: toxicity, cell-based; settings: read-out: Activity
[14] = tested on: Mus musculus; assay: Cognitive enhancing effect in C57BL/6J mouse assessed as reversal of scopolamine-induced long-term memory deficit by measuring latency time during training session at 1 mg/kg, iv administered 90 mins prior to scopolamine-challenge measured after 24 hrs by passive avoidance test; assay type: functional, organism-based; set-up: dose 1 mg/kg
[15] = target: Acetylcholinesterase (Electrophorus electricus, UniProt O42275); assay: Inhibition of electric eel AChE using acetylthiocholine iodide as substrate preincubated for 20 mins followed by substrate addition measured after 5 mins by Ellman's method
[16] = target: Cholinesterase (Equus caballus, UniProt P81908); assay: Inhibition of equine serum BuChE using butyrylthiocholine iodide as substrate preincubated for 20 mins followed by substrate addition measured after 25 mins by Ellman's method
Summary of the method: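 Ellman-type colorimetric assay in 0.1 M phosphate buffer pH 8.0 with 0.05 U/mL BuChE and 0.35 mM DTNB. Serial inhibitor dilutions pre-incubated with the mix for 20 min, then butyrylthiocholine iodide added (final 0.5 mM). […] At least three experiments in triplicate, mean ± SEM.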

[17] = target: T1, Amine oxidase [flavin-containing] A (Rattus norvegicus, UniProt P21396); assay: Inhibition of MAO-A in rat liver homogenate using [14C]-5HT as substrate preincubated for 30 mins followed by substrate addition measured after 20 mins by liquid scintillation counting analysis; assay type: tissue-based
T1 sequence (P21396 whole entry): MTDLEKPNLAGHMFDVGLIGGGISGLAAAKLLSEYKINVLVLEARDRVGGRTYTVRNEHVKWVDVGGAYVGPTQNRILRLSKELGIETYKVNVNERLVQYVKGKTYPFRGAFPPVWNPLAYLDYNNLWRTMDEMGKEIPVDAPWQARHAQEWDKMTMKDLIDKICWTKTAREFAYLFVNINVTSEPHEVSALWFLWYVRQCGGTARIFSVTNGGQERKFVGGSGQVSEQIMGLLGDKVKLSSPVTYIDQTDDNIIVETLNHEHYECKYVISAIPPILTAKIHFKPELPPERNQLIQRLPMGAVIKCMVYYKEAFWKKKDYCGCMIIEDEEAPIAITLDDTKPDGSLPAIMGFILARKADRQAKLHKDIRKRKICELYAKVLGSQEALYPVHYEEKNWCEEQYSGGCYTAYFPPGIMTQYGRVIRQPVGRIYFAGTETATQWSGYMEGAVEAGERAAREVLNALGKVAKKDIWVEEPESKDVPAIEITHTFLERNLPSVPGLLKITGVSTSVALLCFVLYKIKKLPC
Summary of the method: (§1)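 MAO source was rat liver homogenate. Enzyme pre-incubated 30 min with a range of inhibitor concentrations in 50 mM phosphate buffer, pH 7.4. Substrates: MAO A, 100 μM [14C]-5-HT (0.5 mCi/mmol), reaction 20 min; MAO B, 20 μM [14C]-PEA (2.5 mCi/mmol), reaction 4 min. Final volume 225 μl.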

[18] = target: T2, Amine oxidase [flavin-containing] B (Rattus norvegicus, UniProt P19643); assay: Inhibition of MAO-B in rat liver homogenate using [14C]-phenylethylamine as substrate preincubated for 30 mins followed by substrate addition measured after 4 mins by liquid scintillation counting analysis; assay type: tissue-based; summary of the method: as §1
T2 sequence (P19643 whole entry): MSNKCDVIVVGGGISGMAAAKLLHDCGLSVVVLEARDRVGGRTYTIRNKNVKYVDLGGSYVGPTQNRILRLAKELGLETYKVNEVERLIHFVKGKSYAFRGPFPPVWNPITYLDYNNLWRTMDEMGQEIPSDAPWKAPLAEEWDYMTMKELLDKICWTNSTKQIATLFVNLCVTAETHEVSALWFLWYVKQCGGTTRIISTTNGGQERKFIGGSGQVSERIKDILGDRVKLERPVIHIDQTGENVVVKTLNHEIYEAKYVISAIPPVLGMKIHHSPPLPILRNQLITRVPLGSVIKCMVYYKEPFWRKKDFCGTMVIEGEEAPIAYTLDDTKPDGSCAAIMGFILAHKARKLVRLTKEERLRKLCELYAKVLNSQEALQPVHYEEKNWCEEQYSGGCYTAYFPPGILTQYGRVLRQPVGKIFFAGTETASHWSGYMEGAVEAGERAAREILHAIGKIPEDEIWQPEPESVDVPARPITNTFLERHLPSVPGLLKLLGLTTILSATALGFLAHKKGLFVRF

[19] = tested on: Mus musculus; assay: Cognitive enhancing effect in C57BL/6J mouse assessed as reversal of scopolamine-induced long-term memory deficit by measuring latency time during training session at 35 mg/kg, iv administered 90 mins prior to scopolamine-challenge measured after 24 hrs by passive avoidance test; assay type: functional, organism-based; set-up: dose 35 mg/kg
[20] = tested on: Mus musculus; assay: Cognitive enhancing effect in C57BL/6J mouse assessed as reversal of scopolamine-induced long-term memory deficit by measuring increase in latency time during probe session at 35 mg/kg, iv administered 90 mins prior to scopolamine-challenge measured after 24 hrs by passive avoidance test; assay type: functional, organism-based; set-up: dose 35 mg/kg
[21] = target: T2, Amine oxidase [flavin-containing] B; assay: Inhibition of MAO-B in rat liver homogenate; assay type: tissue-based
Summary of the method: (§2)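 Rat liver homogenate as the MAO source. The enzyme is pre-incubated 30 min with several inhibitor concentrations in 50 mM phosphate buffer, pH 7.4. […] Mean ± SEM of at least three experiments in quadruplicate.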

[22] = target: T1, Amine oxidase [flavin-containing] A; assay: Inhibition of MAO-A in rat liver homogenate; assay type: tissue-based; summary of the method: as §2
[23] = target: T1, Amine oxidase [flavin-containing] A; assay: Inhibition of MAO-A in rat liver homogenate preincubated for 30 mins; assay type: tissue-based; summary of the method: as §2
[24] = target: T2, Amine oxidase [flavin-containing] B; assay: Irreversible inhibition of MAO-B in rat liver homogenate assessed as recovery of enzyme activity at 20 uM preincubated for 30 mins followed by centrifugation and washing with PBS buffer; assay type: tissue-based
Summary of the method: (§3)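 Enzyme pre-incubated 30 min at 37 °C with inhibitor: 10 μM (MAO A) or 20 μM (MAO B). […] Three cycles of washing in 50 mM phosphate buffer pH 7.4 and centrifugation at 25,000 g, 10 min, 4 °C. Protein measured by Bradford; activity then assayed by the radiometric method. Six independent experiments in triplicate; Kruskal-Wallis analysis.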

[25] = Metal chelating activity assessed as compound concentration required for copper complex formation after 5 mins by UV-Vis spectrometric analysis; assay type: physicochemical
Summary of the method: (§4)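 UV-Vis spectra (220-300 nm) recorded in distilled water at room temperature in 1 cm quartz cells. Ligand at 10 μM with increasing CuSO4, Fe2(SO4)3 or ZnSO4. Incubation times: Cu(II) 5 min, Zn(II) 1 h, Fe(III) overnight. Stoichiometry found by Job's method, plotting absorbance at 257 nm against ligand mole fraction.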

[26] = Metal chelating activity assessed as compound concentration required for ferric ion complex formation by UV-Vis spectrometric analysis; assay type: physicochemical; summary of the method: as §4
[27] = target: T1, Amine oxidase [flavin-containing] A; assay: Irreversible inhibition of MAO-A in rat liver homogenate assessed as recovery of enzyme activity at 10 uM preincubated for 30 mins followed by centrifugation and washing with PBS buffer; assay type: tissue-based; summary of the method: as §3
[28] = target: T2, Amine oxidase [flavin-containing] B; assay: Inhibition of MAO-B in rat liver homogenate preincubated for 30 mins; assay type: tissue-based; summary of the method: as §2
[29] = target: Acetylcholinesterase (Electrophorus electricus) (UniProt O42275); assay: Mixed-type inhibition of electric eel AChE using acetylthiocholine iodide as substrate at 0.5 to 5 uM by Lineweaver-Burk plot analysis
[30] = Metal chelating activity assessed as compound concentration required for zinc complex formation after 1 hr by UV-Vis spectrometric analysis; assay type: physicochemical; summary of the method: as §4

Sequence of Acetylcholinesterase (O42275 whole entry): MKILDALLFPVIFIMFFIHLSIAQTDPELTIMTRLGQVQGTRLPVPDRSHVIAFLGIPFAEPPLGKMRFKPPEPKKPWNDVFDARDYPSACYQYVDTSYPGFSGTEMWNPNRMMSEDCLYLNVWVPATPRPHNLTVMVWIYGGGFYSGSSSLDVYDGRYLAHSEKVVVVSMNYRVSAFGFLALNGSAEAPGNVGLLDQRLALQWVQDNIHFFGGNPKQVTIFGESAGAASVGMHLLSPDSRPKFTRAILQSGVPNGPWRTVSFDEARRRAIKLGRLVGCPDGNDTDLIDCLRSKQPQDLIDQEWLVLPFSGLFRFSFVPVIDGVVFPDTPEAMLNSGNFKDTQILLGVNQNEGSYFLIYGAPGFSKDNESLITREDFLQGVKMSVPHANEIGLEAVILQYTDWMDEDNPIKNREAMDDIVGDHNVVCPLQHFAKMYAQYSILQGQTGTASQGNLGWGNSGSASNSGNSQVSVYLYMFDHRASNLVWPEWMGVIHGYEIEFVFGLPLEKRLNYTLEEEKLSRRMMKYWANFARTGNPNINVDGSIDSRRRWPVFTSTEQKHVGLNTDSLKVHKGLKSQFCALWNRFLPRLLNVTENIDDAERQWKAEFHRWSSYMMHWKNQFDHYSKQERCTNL
Sequence of Cholinesterase (P81908 whole entry): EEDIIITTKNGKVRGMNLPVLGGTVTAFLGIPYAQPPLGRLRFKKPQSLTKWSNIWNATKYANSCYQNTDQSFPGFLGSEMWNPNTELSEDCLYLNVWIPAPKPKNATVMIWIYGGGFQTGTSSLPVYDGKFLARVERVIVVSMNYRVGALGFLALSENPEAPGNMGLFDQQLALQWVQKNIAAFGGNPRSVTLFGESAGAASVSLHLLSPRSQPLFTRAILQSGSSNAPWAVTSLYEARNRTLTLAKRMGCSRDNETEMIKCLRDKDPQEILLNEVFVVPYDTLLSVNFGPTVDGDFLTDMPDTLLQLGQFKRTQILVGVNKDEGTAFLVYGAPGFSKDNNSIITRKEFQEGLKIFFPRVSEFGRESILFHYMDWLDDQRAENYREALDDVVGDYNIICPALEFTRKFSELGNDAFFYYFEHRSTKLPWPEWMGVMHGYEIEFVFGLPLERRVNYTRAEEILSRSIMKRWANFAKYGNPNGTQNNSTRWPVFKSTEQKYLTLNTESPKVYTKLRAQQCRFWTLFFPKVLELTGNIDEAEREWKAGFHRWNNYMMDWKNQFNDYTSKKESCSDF
Sequence of Acetylcholinesterase (Electrophorus electricus) (O42275 24-633 limits assumed): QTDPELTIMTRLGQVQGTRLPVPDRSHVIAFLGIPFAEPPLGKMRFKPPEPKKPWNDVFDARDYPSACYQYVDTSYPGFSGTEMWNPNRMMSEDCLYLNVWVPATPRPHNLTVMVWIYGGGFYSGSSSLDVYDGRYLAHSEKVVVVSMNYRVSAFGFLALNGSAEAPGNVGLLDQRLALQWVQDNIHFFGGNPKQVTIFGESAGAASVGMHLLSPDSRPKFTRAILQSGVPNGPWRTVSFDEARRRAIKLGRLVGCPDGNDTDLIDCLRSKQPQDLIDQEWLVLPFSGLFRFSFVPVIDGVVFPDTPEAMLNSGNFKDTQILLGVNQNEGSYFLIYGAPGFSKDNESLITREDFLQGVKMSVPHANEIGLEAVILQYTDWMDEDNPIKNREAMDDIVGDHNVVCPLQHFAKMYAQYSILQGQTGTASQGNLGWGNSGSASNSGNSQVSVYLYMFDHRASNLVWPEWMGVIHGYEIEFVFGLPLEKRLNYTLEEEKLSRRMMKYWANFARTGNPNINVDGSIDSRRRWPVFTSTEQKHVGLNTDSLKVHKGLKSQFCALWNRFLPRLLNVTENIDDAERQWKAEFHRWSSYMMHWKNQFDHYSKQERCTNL

SMILES | fraction unbound [1] | Fa [2] [%] | Papp [3] [×10⁻⁶ cm/s] | Papp [4] [×10⁻⁶ cm/s] | Papp [5] [×10⁻⁶ cm/s] | IC50 [15] [µM] | further results
C#CCN(Cc1ccc(O)c2ncccc12)CC1CCN(Cc2ccccc2)CC1 | 0.236 | 96.8 | 32.6 | 5.23 | 499 | – | –
C#CCN(CCC1CCN(Cc2ccccc2)CC1)Cc1ccc(O)c2ncccc12 | 0.229 | 96.9 | 31.3 | 5.44 | 559 | – | –
C#CCN(Cc1ccc(O)c2ncccc12)C(C#N)C1CCN(Cc2ccccc2)CC1 (racemic) | 0.197 | 96.8 | 34.8 | 4.93 | 336 | – | –
COc1cc2c(cc1OC)C(=O)C(CC1CCN(Cc3ccccc3)CC1)C2 (configuration not stated) [DONEPEZIL] | 0.154 | 98 | – | – | – | – | viability at 1000 µM [6]: 40.9%; viability at 30 µM [7]: 83.5%; Activity [8]: Active; viability at 1 µM [9]: 98.6%; viability at 300 µM [10]: 53.4%; viability at 10 µM [11]: 92.4%; viability at 3 µM [12]: 97%; viability at 100 µM [13]: 80%; Activity [14]: inactive
C#CCN(C)[C@H](C)Cc1ccccc1 [SELEGILINE] | – | – | – | – | – | ≥ 500 | –
C#CCN(C)CCCOc1ccc(Cl)cc1Cl [CLORGILINE] | – | – | – | – | – | ≥ 500 | IC50 [16]: ≥ 500 µM
C#CCN(C)Cc1ccc(O)c2ncccc12 | 0.31 | 95.9 | 42.9 | 4.29 | 250 | ≥ 100 | IC50 [17]: 57 nM; IC50 [18]: 1500 nM
C#CCN(Cc1ccc(O)c2ncccc12)C1CCN(Cc2ccccc2)CC1 | 0.273 | 96.8 | 35.1 | 4.57 | 447 | ≥ 100 | IC50 [17]: ≥ 100000 nM; IC50 [16]: ≥ 100 µM; IC50 [18]: ≥ 100000 nM
C#CCN(Cc1ccc(O)c2ncccc12)C(C#N)CC1CCN(Cc2ccccc2)CC1 (racemic) | 0.216 | 96.9 | 32.2 | 5.2 | 375 | – | –
C#CCN(CCCC1CCN(Cc2ccccc2)CC1)Cc1ccc(O)c2ncccc12 | 0.226 | 96.9 | 30.2 | 5.41 | 624 | – | –
C#CCN(Cc1ccc(O)c2ncccc12)C(C#N)CCC1CCN(Cc2ccccc2)CC1 (racemic) | 0.2 | 97 | 30.6 | 5.44 | 418 | 1.8 | Activity [19]: inactive; viability at 1000 µM [6]: 51.5%; viability at 30 µM [7]: 92.4%; Activity [20]: Active; inhibition (INH) [21]: Dose-dependent effect; inhibition (INH) [22]: Dose-dependent effect; IC50 [23]: 3.8 µM; viability at 1 µM [9]: 98.4%; viability at 300 µM [10]: 71.4%; inhibition (INH) [24]: Active; Activity [25]: 0.65 mole fraction; viability at 10 µM [11]: 94.4%; IC50 [16]: 1.6 µM; viability at 3 µM [12]: 94.8%; Activity [26]: 0.5 mole fraction; inhibition (INH) [27]: Active; IC50 [28]: 8.3 µM; inhibition [29]: Active; viability at 100 µM [13]: 85.6%; Activity [30]: 0.65 mole fraction

— ChEMBL document CHEMBL3286171 (Eur J Med Chem, 2014)
